# PMC3918441 (Cell reports, 2014)
# Assays:
# KDM5B PHD1 finger = target: T1, KDM5B PHD1 finger (Homo sapiens, UniProt Q9UGL1); assay: 1H,15N HSQC NMR titration, KDM5B PHD1; assay type: binding; details: WT PHD1; NMR spectra, 298K, 0.1 mM 15N-labeled protein, 12-mer peptide
# T1 sequence (Q9UGL1 309-359 limits assumed): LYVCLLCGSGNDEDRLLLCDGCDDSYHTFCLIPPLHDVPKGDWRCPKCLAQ
# Summary of the method: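 Uniformly 15N-labeled wild-type PHD1 at 0.1 mM; 1H,15N HSQC spectra recorded over increasing concentrations of 12-mer histone tail peptides. Normalized shift change Δδ = √[(ΔδH)² + (ΔδN/5)²] in ppm. Kd obtained by nonlinear least-squares fit of Δδ against peptide and protein concentrations to a quadratic binding equation.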
# KDM5B PHD3 finger [1] = assay: 1H,15N HSQC NMR titration, KDM5B PHD3; assay type: binding, human; details: WT PHD3; 1H,15N HSQC titration, 298K, 0.1 mM protein, 12-mer peptides
# Summary of the method: (§1)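 1H,15N HSQC titration of uniformly 15N-labeled PHD3 at 0.1 mM, wild type or mutated (including D1506R). Spectra recorded with increasing concentrations of 12-mer histone tail peptides and superimposed. Per-residue normalized chemical shift changes calculated as Δδ = √[(ΔδH)² + (ΔδN/5)²].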
# [2] = tested on: KDM5B PHD3 mutants (W1502, W1512, D1506R); assay: Binding to KDM5B PHD3 mutants; design: species or system human; details: Fig. 6c-e
# Summary of the method: as §1
# KDM5B PHD3 finger [3] = assay: Tryptophan fluorescence titration, KDM5B PHD3; assay type: binding, human; details: WT PHD3; NMR and fluorescence spectroscopy
# Summary of the method: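 Tryptophan fluorescence at 25 °C: PHD3 in PBS titrated with increasing histone peptide concentrations. Excitation 295 or 280 nm; emission scanned 305–405 nm in 0.5 nm steps with 1 s integration; three scans averaged. Kd from nonlinear least-squares fit of intensity change to a quadratic binding equation; mean of three separate experiments, error as standard deviation.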
interaction with PHD3 D1506R mutant ([2]; acidic D1506 replaced with an arginine),interaction with PHD3 W1502 and W1512 mutants ([2]; mutation of W1502 and W1512),Substance,affinity of association (KDM5B PHD1 finger),pattern of chemical shift changes in HSQC spectra of PHD3 (KDM5B PHD3 finger [1]),preference of PHD3 among H3K4me3/2/1/0 (KDM5B PHD3 finger [3])
reduced it,disrupted interaction,"H3K4me3: trimethylated H3K4me3 peptide, 12-mer histone tail peptide; biotinylated in pull-downs",almost negligible association in the mM range of affinities,almost identical pattern of chemical shift changes,only slight preference for the trimethylated state of H3K4
,,"H3K4me2: H3K4me2 peptide, residues 1-12 of H3, dimethylated lysine 4",,almost identical pattern of chemical shift changes,
,,"H3K4me1: H3K4me1 peptide, residues 1-12 of H3, monomethylated lysine 4",,almost identical pattern of chemical shift changes,
